# Mcl-1 Bim block – disrupts Bim peptide binding to human Mcl-1; inhibition, % at 10 µM; Q07820; 0.1% of 190,000 active; Bead-based flow cytometry, Bim peptide-Mcl-1 binding; AID 1009; in the data active = inhibition above about 40%;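 note: 0% = no compound tracer wells and 100% = peptide blocker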
# Target sequence (Q07820 whole entry, looked up): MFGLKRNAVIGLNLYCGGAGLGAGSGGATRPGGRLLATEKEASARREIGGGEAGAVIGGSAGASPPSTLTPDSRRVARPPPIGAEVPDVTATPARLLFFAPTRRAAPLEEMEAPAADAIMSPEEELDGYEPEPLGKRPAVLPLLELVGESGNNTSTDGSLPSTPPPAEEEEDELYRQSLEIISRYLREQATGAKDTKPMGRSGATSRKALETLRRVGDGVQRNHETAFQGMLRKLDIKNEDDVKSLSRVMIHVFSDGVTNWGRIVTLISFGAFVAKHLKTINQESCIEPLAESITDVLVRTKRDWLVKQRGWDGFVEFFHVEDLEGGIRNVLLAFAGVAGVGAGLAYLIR
# Mcl1 Bid PPI – Mcl-1/Bid interaction inhibition; Q07820; TR-FRET Mcl-1/Bid-Dy647 peptide binding, 1536-well; inhibition, % at 21.7 µM; 0.97% of 220,000 active;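 active = compounds that cut the binding signal by more than half at the single screening dose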;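 note: His-tagged Mcl-1 with europium anti-His antibody binding Bid BH3 peptide; 0% = Mcl-1 plus peptide wells and 100% = peptide-only wells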
# MCL1-BIM inh – disrupts human MCL1 binding to BIM-BH3 peptide | inhibition, % at 10.9 µM | Q07820 | 0.68% of 320,000 active | GST-MCL1 / FITC-Bim-BH3 fluorescence polarization | AID 2057;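 active = inhibition above the mean inhibition of all tested compounds plus 3 SD, set per campaign, cut at about 40% in these data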;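 note: 0% = DMSO wells and 100% = unlabeled Bim-BH3 peptide control; higher means more loss of mP so more displacement of Bim peptide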
# EBV gp42 inh – EBV gp42 inhibition; 0.42% of 220,000 active; Q1HVG2; inhibition, % (tested at 21.74 µM); Fluorescence polarization binding assay, mP read-out; in the data active = inhibition above about 50%
# Mcl1 Noxa PPI – Mcl-1/Noxa interaction inhibition; 1.5% of 220,000 active; TR-FRET Mcl-1/Noxa peptide binding, 2 h; inhibition, % at 21.7 µM; AID 1022;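 active = compounds that cut the protein-peptide binding signal by more than 50% relative to plate controls in a single-dose test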;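 note: His-tagged Mcl-1 with rhodamine Noxa BH3 peptide and terbium anti-His antibody; 0% = Mcl-1 plus Noxa peptide wells and 100% = peptide-only wells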
# RBBP9 inh – inhibitors of human serine hydrolase RBBP9 | O75884 | recombinant RBBP9, FP-Rh probe fluorescence polarization | inhibition, % at 7.94 µM | 0.2% of 220,000 active | AID 1515;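 active = inhibition above the campaign mean of all tested compounds plus 3 SD, cut at about 14% in these data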;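 note: plate controls were DMSO wells with RBBP9 for no effect and wells lacking RBBP9 protein for full effect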
# Target sequence (O75884 whole entry, looked up): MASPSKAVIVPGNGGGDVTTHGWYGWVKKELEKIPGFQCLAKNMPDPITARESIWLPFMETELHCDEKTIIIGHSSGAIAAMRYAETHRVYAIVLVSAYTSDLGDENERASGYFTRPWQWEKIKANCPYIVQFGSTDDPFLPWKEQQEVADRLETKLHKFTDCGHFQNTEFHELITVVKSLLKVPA
#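 Test system: recombinant human RBBP9; Timing: 30 min then 45 min, 25 °C; Detection: fluorescence polarization; Control set: RBBP9 with DMSO as uninhibited control, no-protein wells as full inhibition; Compound dosing: one concentration, 7.94 µM nominal, 0.794% DMSO; Probe or stimulus: FP-Rh activity-based probe, 375 nM before mixing.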
# BCLXL inh confirm – Bcl-xL (human) inhibition, MCL1 counter-screen confirmation | shares compounds with MCL1-BIM inh | GST-Bcl-xL / FITC-Bim BH3 peptide FP binding | inhibition, % at 10.9 µM | 54% of 1,700 active | AID 2166;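 active = inhibition above a cutoff equal to the mean inhibition of all tested compounds plus 3 SD, cut at about 30% in these data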;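 note: 0% = DMSO wells and 100% = unlabeled Bim BH3 control peptide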
# MCL1 BIM confirm – confirmation of human MCL1 and BIM-BH3 interaction inhibitors. shares compounds with MCL1-BIM inh. GST-MCL1 / FITC-Bim-BH3 fluorescence polarization. inhibition, % at 10.9 µM. 61% of 1,700 active. AID 2168;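 active = inhibition above the average of all tested compounds plus 3 SD, cut at about 40% in these data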;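 note: 0% = DMSO wells and 100% = unlabeled Bim-BH3 control peptide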
# * = called active by the depositor; . = not tested or not shown; + = active, no number; ! = not confirmed by another sample. An excerpt weighted towards active compounds, which were near 2.2% of everything screened.
SMILES,Mcl-1 Bim block,Mcl1 Bid PPI,MCL1-BIM inh,EBV gp42 inh,Mcl1 Noxa PPI,RBBP9 inh,BCLXL inh confirm,MCL1 BIM confirm
CN1CC=C2C(C#N)=C(N)C(C#N)(C#N)[C@H](c3cccc(Cl)c3)C2C1 (some centres not stated),-2,-34,115*,58*,13,2,31*,36
Cn1c(=O)[nH]c(=O)c2c1nc(N)n2Cc1ccccc1,.,.,2,.,.,.,.,.
CC(C)(C)C(=O)OCc1nc(-c2ccc(F)cc2)cs1,.,5,2,-9,-19,1,.,.
O=C1NCC(COCc2ccccc2)O1 (configuration not stated),1,-6,54*,-18,7,3,10,12
COc1ccccc1Oc1ccc(S(=O)(=O)N2CCCCC2)cc1NC(=O)CCNC(C)=O,.,.,-14,.,.,.,.,.
CS/C(Nc1cc(Cl)ccc1Cl)=C(/C#N)C(=O)c1ccco1,.,7,54*,-4,45,-8,13,25
Cc1ccc(C)n1-c1ccccc1N,-5,-30,87*,6,11,-5,-123,-194
CSc1ccc(C2C(C#N)=C(N)Oc3cc4c(cc32)OCO4)cc1 (configuration not stated),0,-24,43*,-2,10,-5,3,7
CCOC(=O)C1=C(CSc2nc3c(cc2C#N)CN(C)CC3)OC(N)=C(C#N)C1c1ccc(Cl)cc1 (configuration not stated),0,-26,52*,-15,1,0,41*,44*
COc1ccc(CNC(=O)COc2ccc(S(=O)(=O)N3CCOCC3)cc2C)cc1,.,.,0,.,.,.,.,.
OCCN1CCN(CCCN2c3ccccc3Sc3ccc(Cl)cc32)CC1,-1,-13,7,2,35,8,.,.
CCOC(=O)c1cc(-c2ccccc2)n(Cc2cc(CC)no2)n1,.,.,-2,.,.,.,.,.
C#CCOCCOCCOCCNc1nc(N2CCN(C(=O)[C@H](CCCCN)n3cc([C@@H](N)C(C)CC)nn3)CC2)nc(N2CCN(C(=O)[C@H](CCCCN)n3cc([C@@H](N)CC(C)C)nn3)CC2)n1 (some centres not stated),-2,31,6,-10,14,4,.,.
O=C(c1ccccc1)c1c2c(cc3sc4ccccc4[n+]13)-c1cccc3cccc-2c13,8,29,116*,32,38,-11,62*,71*
CCOC(=O)c1sc(=S)n(-c2ccc3c(c2)OCO3)c1N,-9,-23,49*,-18,-1,-6,14,8
COc1cccc(OC)c1C(=O)NC(=O)Oc1c(F)cccc1F,.,.,5,.,.,.,.,.
O=C(COc1ccccc1)NC(=S)Nc1cccc([N+](=O)[O-])c1,-2,-13,14,2,5,-6,.,.
CS(=O)(=O)N1CCCC(C(=O)Nc2ccccc2)C1 (configuration not stated),.,.,11,.,.,.,.,.
CCOC(=O)Cc1csc(SCn2nnc3ccccc3c2=O)n1,-6,-18,9,-16,-6,-2,.,.
O=C(NCN1CCN(c2ccccc2)CC1)c1cnccn1,.,.,140*,.,.,.,7,6
Cc1noc(/C=C/c2cccnc2)c1[N+](=O)[O-],.,.,1,.,.,.,.,.
O=C1C(Br)=Cc2cccc3cccc1c23,.,-7,135*,116*,5,-1,97*,133*
Cc1ccc(C=C2C(Cl)=C(Cl)C(Cl)=C2Cl)cc1,.,-1,69*,-11,53*,13,23,30
COc1ccc(CCC(C)NC(=O)Cc2ccc(OC)c(OC)c2)c(OC)c1 (configuration not stated),.,.,-2,.,.,.,.,.
C=CCN1C(=O)c2ccc(C(=O)OCC(=O)Nc3ccc(S(N)(=O)=O)cc3)cc2C1=O,.,.,-14,.,.,.,.,.
SMILES,Mcl-1 Bim block,Mcl1 Bid PPI,MCL1-BIM inh,EBV gp42 inh,Mcl1 Noxa PPI,RBBP9 inh,BCLXL inh confirm,MCL1 BIM confirm
Clc1ccccc1OCCN1CCCCC1,-3,20,5,1,16,-2,.,.
CS(=O)(=O)Nc1nc2n(n1)C(c1ccccc1)C=C(c1ccc(Br)cc1)N2 (configuration not stated),0,26,181*,58*,18,-2,134*,164*
COc1ccc(CCNC(=O)COc2ncnc3cc([N+](=O)[O-])ccc23)cc1,1,1,4,-15,32,-3,.,.
O=S(=O)(NCc1ccco1)c1cccc2cccnc12,10,-13,154*,-22,13,1,20,29
O=C(O)CC(C(=O)O)N1C(=O)/C(=C/C=C/c2ccco2)SC1=S (configuration not stated),.,-20,75*,-11,85*,-5,22,32
Cc1ccc(CNC(=O)CSc2ccsc2[N+](=O)[O-])cc1,0,-16,5,4,15,8,.,.
CN1CC=C2C(C#N)=C(N)C(C#N)(C#N)C(c3ccsc3)C2C1 (configuration not stated),-1,-20,117*,24,12,2,23,27
COc1ccc2oc(C(=O)Nc3nc(C)cs3)c(C)c2c1,.,.,-4,.,.,.,.,.
CCN1CCc2nc3sc(C(=O)N4CCc5ccccc5C4)c(N)c3cc2C1,.,.,32,.,.,.,.,.
CCNc1ccc(Br)cc(C(=O)/C=C/c2ccccc2Cl)c1=O,.,.,-14,.,.,0,.,.
O=C(Cc1ccc(Br)cc1)N1CCN(C(=O)c2ccco2)CC1,.,.,-4,.,.,.,.,.
CCn1c(CN2CCOCC2)nnc1SCC(=O)Nc1ccc(C(C)=O)cc1,.,.,2,.,.,.,.,.
COc1cccc(Cn2c(=S)[nH]c3ccc(N4CCOCC4)cc3c2=O)c1,1,-36,41*,-10,23,-6,-24,-19
CN1/C(=C\C=N\NC(=O)c2cccnc2)C(C)(C)c2ccccc21,0,-26,8,-20,1,-3,.,.
O=C(C1CCC(=O)N(C2CCCCCC2)C1)N1CCN(c2ccccc2Cl)CC1 (configuration not stated),.,.,57*,.,.,.,10,-4
O=C1OC(C(=O)O)Cc2ccccc21 (configuration not stated),1,-1,64*,-5,23,-3,2,5
CN1CCC2(CC1)C1CN(C)CC=C1C(C#N)=C(N)C2(C#N)C#N (configuration not stated),-1,-24,140*,76*!,-8,13,117*,146*
O=C(c1ccc2nc(-c3ccco3)c(-c3ccco3)nc2c1)N1CCN(c2ncccn2)CC1,8,-47,81*,45,100*,1,35*,50*
Cc1cccc(C)c1OCC(=O)N(Cc1ccc(Cl)cc1)C1CCS(=O)(=O)C1 (configuration not stated),.,.,7,.,.,.,.,.
CCOC(=O)C1=C(CSc2nc3c(cc2C#N)CN(C)CC3)OC(N)=C(C#N)C1c1ccncc1 (configuration not stated),-2,-3,143*,6,12,-2,108*,119*

# Screening data deposited in PubChem BioAssay by several laboratories.
